# Experimental data: article PMC9804109 (Current Research in Pharmacology and Drug Discovery, 2022)
# Tests used:
# [1] = tested on: trypsin; conditions: previous HPLC conditions; ref Akhmadishina et al., 2018; cited from earlier work
# [2] = tested on: melanoma cells; conditions: ref Le Gal et al., 2015; cited from earlier work
# [3] = tested on: LN-229 cells; experiment: MitoSOX flow cytometry of mitochondrial ROS, LN-229; type: cell-based, human; conditions: cytochrome c reductase inhibitor as control
# Method in brief: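 Cells trypsinised, washed and suspended in HBSS at 1 × 10^6 cells/mL, then exposed to test compound (0.2 or 1 mM) in HBSS for 2 h. Stained with 5 μM MitoSOX for 20 min at 37 °C and read by flow cytometry in the red channel. Antimycin A served as the ROS-promoting control. Mean channel fluorescence ± SEM, n = 3; two-way ANOVA with Bonferroni post-test vs untreated.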
# [4] = tested on: V79 lung fibroblasts; conditions: ref Grosicka-Maciąg et al., 2011; cited from earlier work
molecule,measurement,setting,value
YRFK-NH2,half-time of cleavage by trypsin,[1],6 h
Cc1c(C)c2c(c(C)c1O)CCC(C)(C(=O)O)O2 (centres unmarked) [Trolox],elevation of GSH/GSSG ratio,[2],ca. 2.5 times
CCCCCC[C@H]1C(=O)O[C@H](C)[C@H](NC(=O)c2cccc(NC=O)c2O)C(=O)O[C@@H](C)[C@@H]1OC(=O)CC(C)C [antimycin A],effect on mitochondrial ROS (MitoSOX),[3],lack of ROS-promoting effect
"CC(=O)N[C@@H](CS)C(=O)O [N-acetylcysteine (NAC), N-acetylcysteine]",elevation of GSH/GSSG ratio,[2],~3.8 times
same,increase of both GSH and GSSG levels,[4],up to 2 times
